Laboratory results reported in ChEMBL document CHEMBL3085645, “Design, synthesis and biological evaluation of phosphorodiamidate prodrugs of antiviral and anticancer nucleosides” (Eur J Med Chem, 2013).

Legend:
[1] = Cytotoxicity against HEL cells; assay type: cell-based; conditions: human
Felid alphaherpesvirus 1 = test: Antiviral activity against Feline herpesvirus infected in cat CRFK cells assessed as inhibition of virus-induced cytopathicity; assay type: functional, organism-based; conditions: Felid alphaherpesvirus 1, CRFK
Human alphaherpesvirus 1 [2] = test: Antiviral activity against acyclovir-resistant thymidine kinase-deficient Herpes simplex virus 1 KOS infected in HEL cells assessed as inhibition of virus-induced cytopathicity; assay type: functional, organism-based; conditions: Human alphaherpesvirus 1, KOS
Human alphaherpesvirus 2 = test: Antiviral activity against Herpes simplex virus 2 G infected in HEL cells assessed as inhibition of virus-induced cytopathicity; assay type: functional, organism-based; conditions: Human alphaherpesvirus 2, strain G
Human alphaherpesvirus 1 [3] = test: Antiviral activity against Herpes simplex virus 1 KOS infected in HEL cells assessed as inhibition of virus-induced cytopathicity; assay type: functional, organism-based; conditions: Human alphaherpesvirus 1, KOS
[4] = test system: Human immunodeficiency virus 2; test: Antiviral activity against HIV2 ROD infected in human CEM cells assessed as virus-induced giant cell formation after 4 days by microscopic analysis; assay type: functional, organism-based; conditions: Human immunodeficiency virus 2, ISOLATE ROD, CCRF-CEM, 96 h
Procedure, shortened: (§1)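 CEM cells (∼3 × 10^5 cells/cm3) infected with 100 CCID50/mL of HIV-1(IIIB) or HIV-2(ROD), seeded into wells with compound dilutions. Giant cell formation examined microscopically after 4 days at 37 °C.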

[5] = test system: Human immunodeficiency virus 1; test: Antiviral activity against HIV1 3B infected in human CEM cells assessed as virus-induced giant cell formation after 4 days by microscopic analysis; assay type: functional, organism-based; conditions: Human immunodeficiency virus 1, 3B, CCRF-CEM, 96 h; procedure, shortened: as §1
HeLa [6] = test: Cytostatic activity against human HeLa cells assessed as growth inhibition after 3 days by particle counting analysis; assay type: functional, cell-based; conditions: 72 h
Procedure, shortened: (§2)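 Tumor cells seeded and exposed to a range of compound concentrations. Cell number counted with a particle counter after 2 days (L1210, L1210/TK) or 3 days (CEM, CEM/TK, HeLa, HeLa TK, Caco-2, Colo-320).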

CCRF-CEM [7] = test: Cytostatic activity against human CEM cells assessed as growth inhibition after 3 days by particle counting analysis; assay type: functional, cell-based; conditions: 72 h; procedure, shortened: as §2
L1210 = test: Cytostatic activity against mouse L1210 cells assessed as growth inhibition after 2 days by particle counting analysis; assay type: functional, cell-based; conditions: L1210, 48 h; procedure, shortened: as §2
HeLa [8] = test: Cytostatic activity against thymidine kinase-deficient human HeLa cells assessed as growth inhibition after 3 days by particle counting analysis; assay type: functional, cell-based; conditions: 72 h; procedure, shortened: as §2
CCRF-CEM [9] = test: Cytotoxicity against human CEM cells; assay type: cell-based
Huh-7 = test: Cytotoxicity against human HuH7 cells; assay type: cell-based
Hepatitis C virus = test: Antiviral activity against Hepatitis C virus genotype 1b infected in human HuH7 cells assessed as inhibition of viral replication; assay type: functional, organism-based, Hepacivirus hominis

Row | Compound | MCC [1] [µM] | IC50 (HeLa [6]) [µM] | IC50 (CCRF-CEM [7]) [µM] | IC50 (L1210) [µM] | CC50 (Huh-7; human, huh-7, read-out: CC50) [µM] | EC50 (Hepatitis C virus; Huh-7, read-out: EC50) [µM] | other results
1 | CCCCCc1ccc(-c2cc3cn([C@H]4C[C@H](O)[C@@H](COP(=O)(N[C@@H](C)C(=O)OCc5ccccc5)N[C@@H](C)C(=O)OCc5ccccc5)O4)c(=O)nc3o2)cc1 | > 100 | – | – | – | – | – | EC50 (Felid alphaherpesvirus 1): > 100 µM; EC50 (Human alphaherpesvirus 1 [2]): > 100 µM; EC50 (Human alphaherpesvirus 2): > 100 µM; EC50 (Human alphaherpesvirus 1 [3]): > 100 µM
2 | C[C@H](NP(=O)(N[C@@H](C)C(=O)OCc1ccccc1)OC[C@@H]1C=C[C@H](n2cnc3c(NC4CC4)nc(N)nc32)C1)C(=O)OCc1ccccc1 | – | 23 | 19 | 54 | – | – | EC50 [4]: 1.1 µM; EC50 [5]: 0.56 µM
3 | C[C@H](NP(=O)(N[C@@H](C)C(=O)OCC(C)(C)C)OC[C@@H]1C=C[C@H](n2cnc3c(NC4CC4)nc(N)nc32)C1)C(=O)OCC(C)(C)C | – | 36 | 27 | 48 | – | – | EC50 [4]: 1.2 µM; EC50 [5]: 1.5 µM
4 | C[C@H](NP(=O)(N[C@@H](C)C(=O)OCc1ccccc1)OC[C@H]1O[C@@H](n2cnc(C(N)=O)c2N)[C@H](O)[C@@H]1O)C(=O)OCc1ccccc1 | > 100 | > 250 | > 250 | > 250 | – | – | EC50 (Felid alphaherpesvirus 1): > 100 µM; EC50 (Human alphaherpesvirus 1 [2]): > 100 µM; EC50 (Human alphaherpesvirus 2): > 100 µM; EC50 (Human alphaherpesvirus 1 [3]): > 100 µM; IC50 (HeLa [8]): > 250 µM
5 | COC(=O)[C@H](C)NP(=O)(N[C@@H](C)C(=O)OC)OC[C@H]1O[C@@H](n2cnc(C(N)=O)c2N)[C@H](O)[C@@H]1O | > 100 | > 250 | > 250 | ≥ 250 | – | – | EC50 (Felid alphaherpesvirus 1): > 100 µM; EC50 (Human alphaherpesvirus 1 [2]): > 100 µM; EC50 (Human alphaherpesvirus 2): > 100 µM; EC50 (Human alphaherpesvirus 1 [3]): > 100 µM; IC50 (HeLa [8]): > 250 µM
6 | Cc1cn([C@H]2C[C@H](N=[N+]=[N-])[C@@H](COP(=O)(N[C@@H](C)C(=O)OCC(C)(C)C)N[C@@H](C)C(=O)OCC(C)(C)C)O2)c(=O)[nH]c1=O | – | – | – | – | – | – | CC50 (CCRF-CEM [9]): 75 µM; EC50 [4]: 0.013 µM; EC50 [5]: 0.0083 µM
7 | CCOc1nc(N)nc2c1ncn2[C@@H]1O[C@H](COP(=O)(N[C@@H](C)C(=O)OCC(C)(C)C)N[C@@H](C)C(=O)OCC(C)(C)C)[C@@H](O)[C@@]1(C)F | – | – | – | – | 73 | 0.05 | –
8 | CCOc1nc(N)nc2c1ncn2[C@@H]1O[C@H](COP(=O)(N[C@H](C)C(=O)OCC(C)(C)C)N[C@H](C)C(=O)OCC(C)(C)C)[C@@H](O)[C@@]1(C)F | – | – | – | – | > 100 | 0.23 | –
9 | C[C@H](NP(=O)(N[C@@H](C)C(=O)OCc1ccccc1)OC[C@@]1(N=[N+]=[N-])O[C@@H](n2ccc(=O)[nH]c2=O)[C@H](O)[C@@H]1O)C(=O)OCc1ccccc1 | – | – | – | – | > 100 | > 40 | –
10 | C[C@H](NP(=O)(N[C@@H](C)C(=O)OCC(C)(C)C)OC[C@@]1(N=[N+]=[N-])O[C@@H](n2ccc(=O)[nH]c2=O)[C@H](O)[C@@H]1O)C(=O)OCC(C)(C)C | – | – | – | – | > 100 | 22 | –
11 | C[C@H](NP(=O)(N[C@@H](C)C(=O)OCc1ccccc1)OC[C@@]1(N=[N+]=[N-])O[C@@H](n2ccc(N)nc2=O)[C@H](O)[C@@H]1O)C(=O)OCc1ccccc1 | – | – | – | – | > 100 | > 40 | –
12 | C[C@H](NP(=O)(N[C@@H](C)C(=O)OCC(C)(C)C)OC[C@@]1(N=[N+]=[N-])O[C@@H](n2ccc(N)nc2=O)[C@H](O)[C@@H]1O)C(=O)OCC(C)(C)C | – | – | – | – | 72 | > 40 | –
13 | C[C@H](NP(=O)(N[C@@H](C)C(=O)OCc1ccccc1)OC[C@H]1O[C@@H](n2cnc(C(N)=O)n2)[C@H](O)[C@@H]1O)C(=O)OCc1ccccc1 | – | – | – | – | – | > 100 | CC50 (Huh-7; Homo sapiens, Huh-7, read-out: EC50 (the source's name)): > 100 µM
14 | C[C@H](NP(=O)(N[C@@H](C)C(=O)OCC(C)(C)C)OC[C@H]1O[C@@H](n2cnc(C(N)=O)n2)[C@H](O)[C@@H]1O)C(=O)OCC(C)(C)C | – | – | – | – | – | – | CC50 (Huh-7; human, huh-7, read-out: ED50 (the source's name)): > 100 µM; EC50 (Hepatitis C virus; Huh-7, read-out: ED50 (the source's name)): > 100 µM
15 | NC(=O)c1ncn([C@@H]2O[C@H](CO)[C@@H](O)[C@H]2O)c1N [ACADESINE] | > 100 | 165 | 210 | ≥ 250 | – | – | EC50 (Felid alphaherpesvirus 1): > 100 µM; EC50 (Human alphaherpesvirus 1 [2]): > 100 µM; EC50 (Human alphaherpesvirus 2): > 100 µM; EC50 (Human alphaherpesvirus 1 [3]): > 100 µM; IC50 (HeLa [8]): ≥ 250 µM
16 | CCCCCc1ccc(-c2cc3cn([C@H]4C[C@H](O)[C@@H](CO)O4)c(=O)nc3o2)cc1 [CF1743] | ≥ 20 | – | – | – | – | – | –
